Activity calls are given as the source filed them. The calls are words filed in the database; no cut-off is given here.
Assays:
P388 [1] = test: Cytotoxicity against mouse P388 cells after 72 hrs by MTT assay; format: functional; details: P388, 72 h, read-out: ED50 (the source's name)
In short: (§1)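 Cells were grown in RPMI-1640 with 10% FBS at 37 °C under humidified 5% CO2 and seeded at 1 × 10^4 cells/well with compounds for 72 h. MTT (5 mg/mL stock) was then added for 4 h at 37 °C. Formazan was solubilized with acidic SDS (0.02 N HCl in 20% SDS), and absorbance was read at 570 nm against a 620 nm reference.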

A549 [2] = test: Cytotoxicity against human A549 cells after 72 hrs by MTT assay; format: functional; details: A549, 72 h, read-out: ED50 (the source's name); in short: as §1
P388 [3] = test: Cytotoxicity against mouse P388 cells at 40 uM after 72 hrs by MTT assay; format: functional, cell-based
A549 [4] = test: Cytotoxicity against human A549 cells at 40 uM after 72 hrs by MTT assay; format: functional, cell-based

SMILES | EC50 (P388 [1]) [µM] | EC50 (A549 [2]) [µM] | Activity (P388 [3]) | Activity (A549 [4])
CC(=O)OC[C@]12CC[C@@H](O)C(C)(C)C1CC[C@]1(C)[C@@H]2CC=C2[C@@H]3CC(C)(C)CC[C@]3(C(=O)O)CC[C@]21C (stereo not given in full) | 28.2 | 13.3 |  | 
CC1(C)CC[C@]2(C(=O)O)CC[C@]3(C)C(=CC[C@@H]4[C@@]5(C)CCC(=O)C(C)(C)[C@@H]5[C@H](O)C[C@]43C)[C@@H]2C1 | 18.5 | 33.5 |  | 
CC1(C)CC[C@]2(C(=O)O)CC[C@]3(C)C(=CC[C@@H]4[C@]56CC[C@@](O)(OC5)C(C)(C)[C@@H]6CC[C@]43C)[C@@H]2C1 [LANTANOLIC ACID] | 24 | 26.5 |  | 
COc1cc([C@@H]2c3cc4c(cc3[C@@H](O[C@@H]3O[C@@H]5CO[C@@H](C)O[C@H]5[C@H](O)[C@H]3O)[C@H]3COC(=O)[C@H]23)OCO4)cc(OC)c1O [ETOPOSIDE] |  | 3.76 |  | 
CC(=O)[C@@H]1CC[C@]2(C(=O)O)CC[C@]3(C)[C@H](CC[C@@H]4[C@@]5(C)CCC(=O)C(C)(C)[C@@H]5[C@H](O)C[C@]43C)[C@@H]12 |  |  | inactive | inactive
C=C(CO)[C@@H]1CC[C@]2(C(=O)O)CC[C@]3(C)[C@H](CC[C@@H]4[C@@]5(C)CCC(=O)C(C)(C)[C@@H]5[C@H](O)C[C@]43C)[C@@H]12 |  |  | inactive | inactive
C=C(C)[C@@H]1CC[C@]2(C(=O)O)CC[C@]3(C)[C@H](CC[C@@H]4[C@]56CC[C@@](O)(OC5)C(C)(C)[C@@H]6CC[C@]43C)[C@@H]12 | 22.3 | 29.9 |  | 
C=C(C)[C@@H]1CC[C@]2(C(=O)O)CC[C@]3(C)[C@@H](CC[C@@H]4[C@@]5(C)CCC(=O)C(C)(C)[C@@H]5[C@H](O)C[C@]43C)[C@@H]12 | 32.7 | ≥ 40 |  | 
